Screens (PubChem BioAssay)
VIM-2 inh: blocks Pseudomonas aeruginosa VIM-2 metallo-beta-lactamase. purified VIM-2, nitrocefin hydrolysis, epi-absorbance fluorescence. inhibition, % at 5.6 µM. 290,000 compounds, 0.89% hits. AID 1527;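 active = inhibition above the mean of all tested compounds plus 3 SD, cutoff set per screening run, cut at about 7.5% in these data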;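 also: red hydrolysis product quenches plate fluorescence so inhibitors raise well fluorescence; 0% = enzyme with DMSO and 100% = DMSO without enzyme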
MEKK3 PB1 HTS: MEKK3-MEK5 PB1 interaction, increase or decrease; binding response (% of control), % at 10 µM; 290,000 compounds, 1.4% hits; bead-based flow cytometry, Alexa488-MEK5 binding to MEKK3; actives lie on both sides; 0 = blocked by unlabeled MEK5, 100 = vehicle; Q99759;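 active = binding response more than 3 SD above or below the average of its plate-row segment, actives on both sides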;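 also: Alexa488 bead fluorescence after subtracting the streptavidin-only scavenger bead signal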
MEKK2wt PB1 HTS: raises or lowers MEK5 binding to wildtype human MEKK2 PB1 domain; binding response (% of control), % at 10 µM; 290,000 compounds, 1.1% hits; Q9Y2U5; bead flow cytometry, Alexa488-MEK5 binding to MEKK2 WT; actives lie on both sides; AID 1531; in the data active = binding response below about 67% or above about 130%
IMP-1 inh-1: blocks Pseudomonas aeruginosa IMP-1 metallo-beta-lactamase. inhibition, % at 5.6 µM. purified IMP-1, nitrocefin hydrolysis, epi-absorbance fluorescence. 290,000 compounds, 0.45% hits. AID 1556;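 active = inhibition above the mean plus 3 SD of all compounds in the same screening run, cut at about 4.5% in these data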;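 also: 0% = IMP-1 with DMSO and 100% = DMSO wells lacking enzyme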
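system = purified recombinant IMP-1 beta-lactamase | amount = 0.2 nM IMP-1, as dispensed | medium = HEPES buffer pH 7.1 with ZnSO4 and Brij 35 | times = 25 °C, 15 min preincubation, 25 min reaction | detection = plate fluorescence quenching by hydrolysis product, ex 480/em 530 nm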
MEKK2mut PB1 HTS: signal of MEK5 binding to mutant human MEKK2 PB1 domain; bead flow cytometry, Alexa488-MEK5 binding to MEKK2 mutant; percent response, % at 10 µM; 290,000 compounds, 0.35% hits; in the data active = percent response above about 24%, passing the limit was not always enough
IMP-1 inh-2: IMP-1 inhibition, counter-screen for VIM-2 inhibitors. shares compounds with VIM-2 inh. purified IMP-1, nitrocefin hydrolysis, epi-absorbance fluorescence. inhibition, % at 5.6 µM. 1,300 tested, under 10 active; call rule not given here;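 also: 0% = enzyme with vehicle and 100% = vehicle without enzyme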
VIM-2 FRET ctr: VIM-2 FRET inhibition, artifact counter-screen | inhibition, % at 5.6 µM | 1,300 compounds, 23% hits | purified VIM-2, CCF2 FRET substrate hydrolysis | shares compounds with VIM-2 inh | AID 1857;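 active = inhibition above the mean of all tested compounds plus 3 SD, cut at about 19% in these data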;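 also: 0% = VIM-2 plus DMSO and 100% = no enzyme wells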
TEM-1 inh: TEM-1 inhibition, counter-screen for VIM-2 inhibitors | shares compounds with VIM-2 inh | Purified TEM-1, nitrocefin hydrolysis, epi-absorbance fluorescence | inhibition, % at 5.6 µM | 1,300 compounds, 3% hits;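 active = inhibition above that campaign's mean inhibition plus 3 SD, cut at about 0.46% in these data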;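 also: 0% = TEM-1 with DMSO and 100% = TEM-1 with 100 µM potassium clavulanate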
Target sequence (P62593 whole entry, looked up): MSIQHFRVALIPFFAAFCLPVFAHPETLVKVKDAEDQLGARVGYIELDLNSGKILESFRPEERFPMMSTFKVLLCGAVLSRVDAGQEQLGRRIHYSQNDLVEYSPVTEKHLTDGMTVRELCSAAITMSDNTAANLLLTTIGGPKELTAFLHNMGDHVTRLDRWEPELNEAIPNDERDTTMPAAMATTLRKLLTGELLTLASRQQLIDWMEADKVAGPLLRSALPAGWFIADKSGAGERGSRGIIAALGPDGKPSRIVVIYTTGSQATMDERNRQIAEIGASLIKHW
VIM-2 inh conf: confirmation of P. aeruginosa VIM-2 metallo-beta-lactamase inhibitors | purified VIM-2, nitrocefin hydrolysis, epi-absorbance | inhibition, % at 5.6 µM | shares compounds with VIM-2 inh | AID 2187 | 1,300 compounds, 96% hits;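 active = inhibition of the VIM-2 beta-lactamase enzyme above about 11% from the earlier first-round screen, limit read from the data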;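 also: 0% = VIM-2 with DMSO and 100% = buffer wells without enzyme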
The depositor's hits bear a star. Compounds with a hit are over-represented: about 3.4% of the library has one in this group of screens.

O=[N+]([O-])c1cc(-c2ccc(/C=N\n3cnnc3)o2)cc([N+](=O)[O-])c1 was read as VIM-2 inh 54*, MEKK3 PB1 HTS 94, MEKK2wt PB1 HTS 93, IMP-1 inh-1 -2, MEKK2mut PB1 HTS 0, IMP-1 inh-2 -4, VIM-2 FRET ctr -1, TEM-1 inh -7 and VIM-2 inh conf 66*.
Screening CCOc1ccc(N2C(=O)S/C(=C\c3ccc(O)c(OCC)c3)C2=O)cc1 returned VIM-2 inh -2, MEKK3 PB1 HTS 89, MEKK2wt PB1 HTS 91, IMP-1 inh-1 -4 and MEKK2mut PB1 HTS -16.
`O=C(O)CC/C(=C\c1cc([N+](=O)[O-])ccc1Cl)c1nc2ccccc2s1` gave VIM-2 inh 21*, MEKK3 PB1 HTS 83, MEKK2wt PB1 HTS 94, IMP-1 inh-1 1, MEKK2mut PB1 HTS -2, IMP-1 inh-2 -1, VIM-2 FRET ctr 49*, TEM-1 inh -1 and VIM-2 inh conf 34*.
Screening CCOc1ccc(-n2c(Cc3ccccc3)nnc2SCc2c(C)noc2C)cc1 returned VIM-2 inh -3, MEKK3 PB1 HTS 99, MEKK2wt PB1 HTS 98, IMP-1 inh-1 -2 and MEKK2mut PB1 HTS -1.
For CC1(c2nnc(-c3ccc(F)cc3)o2)CC(c2ccc(F)cc2)=NO1 (stereo not drawn) the results were MEKK3 PB1 HTS 57, MEKK2wt PB1 HTS 52 and MEKK2mut PB1 HTS 4.
Screening Brc1ccc(-c2ccc(CNCc3ccccn3)o2)cc1 returned VIM-2 inh 39*, MEKK3 PB1 HTS 107, MEKK2wt PB1 HTS 117, IMP-1 inh-1 0, MEKK2mut PB1 HTS 10, IMP-1 inh-2 -4, VIM-2 FRET ctr -15, TEM-1 inh -6 and VIM-2 inh conf 50*.
Screening O=C(c1cccc(NS(=O)(=O)c2ccccc2)c1)N1CCCC1 returned VIM-2 inh -2, MEKK3 PB1 HTS 101, MEKK2wt PB1 HTS 102, IMP-1 inh-1 -5 and MEKK2mut PB1 HTS 5.
For Cn1c(C(=O)N2CCN(C3CCCCC3)CC2)cc2c(=O)n(C)c3ccccc3c21 the results were VIM-2 inh 3, MEKK3 PB1 HTS 91, MEKK2wt PB1 HTS 94, IMP-1 inh-1 -2 and MEKK2mut PB1 HTS -8.
Screening CNc1cc(C)c(C#N)c2nc3ccccc3n12 returned VIM-2 inh 24*, MEKK3 PB1 HTS 104, MEKK2wt PB1 HTS 104, IMP-1 inh-1 -5, MEKK2mut PB1 HTS 22, IMP-1 inh-2 -3, VIM-2 FRET ctr 2, TEM-1 inh -7 and VIM-2 inh conf 35*.
Cc1cc(=O)n2c3ccccc3n(CC(O)CN3CCN(Cc4ccccc4)CC3)c2c1C#N (stereo not drawn) was read as VIM-2 inh 14*, MEKK3 PB1 HTS 99, MEKK2wt PB1 HTS 102, IMP-1 inh-1 -3, MEKK2mut PB1 HTS 5, IMP-1 inh-2 -3, VIM-2 FRET ctr 2, TEM-1 inh -13 and VIM-2 inh conf 33*.
`COc1ccc(-c2nn(C)c3sc(C(=O)NCCN(C)C)cc23)cc1OC` gave VIM-2 inh 17*, MEKK3 PB1 HTS 102, MEKK2wt PB1 HTS 109, IMP-1 inh-1 -3, MEKK2mut PB1 HTS 6, IMP-1 inh-2 -3, VIM-2 FRET ctr -2, TEM-1 inh -6 and VIM-2 inh conf 30*.
Cc1cc(Cl)n2c(nc3ccccc32)c1C#N was read as VIM-2 inh 20*, MEKK3 PB1 HTS 118, MEKK2wt PB1 HTS 108, IMP-1 inh-1 -3, MEKK2mut PB1 HTS -1, IMP-1 inh-2 -3, VIM-2 FRET ctr -8, TEM-1 inh -7 and VIM-2 inh conf 34*.
Cc1ccccc1/C=N/Nc1ccnc2cc(Cl)ccc12 was read as VIM-2 inh -4, MEKK3 PB1 HTS 96, MEKK2wt PB1 HTS 122, IMP-1 inh-1 -3 and MEKK2mut PB1 HTS 5.
